How the values were obtained:
Assay type in all cases: cell-based
[1] = test system: Oocyte; assay: Allosteric modulation of gamma-aminobutyric acid receptor A alpha1beta2gamma2S expressed in Xenopus oocytes assessed as potentiation of GABA-mediated chloride current at 1 uM by voltage clamp assay
Summary of the method: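 Rat α1β2γ2S cRNAs (1:1:10) injected into collagenase-defolliculated oocytes, stored at 18 °C, recorded days 1–5. Two-microelectrode voltage clamp at −70 mV in HEPES-buffered bath (pH 7.4). Compound in bath solution with GABA EC5–10 (from a 0.1 μM–1 mM GABA concentration–response) applied by automated fast perfusion at 300 μL/s. Read-out is IGABA potentiation.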

[2] = test system: Oocyte; assay: Allosteric modulation of rat gamma-aminobutyric acid receptor A alpha1beta2gamma2S expressed in Xenopus oocytes assessed as potentiation of GABA-mediated chloride current at 0.1 to 1000 uM after 20 secs by voltage clamp assay
Summary of the method: (§1)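 Rat α1β2γ2S cRNAs (1:1:10) injected into collagenase-defolliculated Xenopus oocytes, stored at 18 °C, recorded days 1–5. Two-microelectrode voltage clamp at −70 mV in 90 mM NaCl/1 mM KCl/1 mM MgCl2/1 mM CaCl2/5 mM HEPES pH 7.4. Compounds at 0.1–1000 μM co-applied by fast perfusion with GABA at EC5–10, determined from a 0.1 μM–1 mM GABA concentration–response. Read-out: IGABA potentiation.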

[3] = Allosteric modulation of rat gamma-aminobutyric acid receptor A alpha1beta2gamma2S expressed in Xenopus oocytes assessed as potentiation of GABA-mediated chloride current after 20 secs by voltage clamp assay; conditions: Oocyte; summary of the method: as §1

Row | SMILES | Activity [1] [%] | Emax [2] [%] | EC50 [3] [µM]
1 | Cc1ncc2n1-c1ccc(Cl)cc1C(c1ccccc1F)=NC2 | 342 | – | –
2 | C=C[C@]1(C)CC[C@@H](C(C)C)C(=O)C1=C(C)C | – | 164 | 109
3 | C=C1CC/C=C(\C)CC[C@@H](C(C)C)C(=O)C1 | – | 886 | 135
4 | C=C[C@]1(C)CC[C@@H](C(C)C)C(=O)[C@H]1C(=C)C | – | 669 | 64.8
5 | CC1=C2[C@H](/C=C(\C)C(=O)O)CC[C@@H](C)[C@H]2CC1 | 400 | – | –
6 | C[C@@H]1CCC2=C1C=C1C(C)(C)OO[C@@]1(O)C[C@H]2C | – | 588 | 65.3
7 | Cc1nnc2n1-c1ccc(Cl)cc1C(c1ccccc1Cl)=NC2 | 253 | – | –
8 | C/C=C\c1cc(OC)c(OC)cc1OC [CIS-ASARONE] | – | 1200 | 172
9 | CC1=CC[C@]2(CC1=O)[C@@H](C)CC[C@H]2C(C)C | – | 241 | 34
10 | CCc1cc2c(s1)N(C)C(=O)CN=C2c1ccccc1Cl | 260 | – | –
